Assay results as given in ChEMBL document CHEMBL3399923, “Design and synthesis of new bioisosteres of spirooxindoles (MI-63/219) as anti-breast cancer agents” (Bioorg Med Chem, 2015).

Tests used:
[1] = tested on: HEK293; experiment: Cytotoxicity against human HEK293 cells after 48 hrs by MTT assay; format: cell-based; settings: HEK293, 48 h
Procedure, shortened: (§1)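 MTT viability screen for cytotoxicity across the breast cancer and normal kidney epithelial lines; IC50 reported in µM.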

[2] = tested on: Vero; experiment: Cytotoxicity against African green monkey Vero cells after 48 hrs by MTT assay; format: cell-based; settings: Chlorocebus sabaeus; procedure, shortened: as §1
[3] = tested on: MDA-MB-231; experiment: Cytotoxicity against human MDA-MB-231 cells after 48 hrs by MTT assay; format: functional, cell-based; settings: MDA-MB-231, 48 h; procedure, shortened: as §1
[4] = tested on: MCF7; experiment: Cytotoxicity against human MCF7 cells after 48 hrs by MTT assay; format: functional, cell-based; settings: MCF7, 48 h; procedure, shortened: as §1

Row | SMILES | IC50 [1] | IC50 [2] | IC50 [3] | IC50 [4]
1 | CCN1C(=O)C2(N[C@H](c3ccccc3)[C@@H](c3ccccc3)C2C(=O)c2ccc(OCCN3CCOCC3)cc2)c2ccccc21 (stereo partly specified) | > 50 µM | > 50 µM | > 50 µM | > 50 µM
2 | O=C(c1ccc(OCCN2CCOCC2)cc1)C1[C@H](c2ccccc2)[C@@H](c2ccccc2)NC12C(=O)Nc1ccc([N+](=O)[O-])cc12 (stereo partly specified) | 45.4 µM | > 50 µM | > 50 µM | 24.7 µM
3 | O=C(c1ccc(OCCN2CCOCC2)cc1)C1[C@H](c2ccccc2)[C@@H](c2ccccc2)NC12C(=O)Nc1ccc(Cl)cc12 (stereo partly specified) | 25.4 µM | 30.8 µM | 19.2 µM | 18 µM
4 | CCN(CC)CCOc1ccc(C(=O)C2[C@H](c3ccccc3)[C@@H](c3ccccc3)NC23C(=O)Nc2ccccc23)cc1 (stereo partly specified) | 23.2 µM | 20.6 µM | 14.5 µM | 13.4 µM
5 | COc1ccc([C@H]2C(C(=O)c3ccccc3)C3(N[C@@H]2c2ccccc2)C(=O)Nc2ccccc23)cc1 (stereo partly specified) | > 50 µM | 43.5 µM | 30.5 µM | 20.6 µM
6 | CN(C)CCOc1ccc(C(=O)C2[C@H](c3ccccc3)[C@@H](c3ccccc3)NC23C(=O)Nc2ccc([N+](=O)[O-])cc23)cc1 (stereo partly specified) | 24.2 µM | 28.8 µM | 17.8 µM | 17.2 µM
7 | O=C(c1ccc(OCCN2CCCC2)cc1)C1[C@H](c2ccccc2)[C@@H](c2ccccc2)NC12C(=O)Nc1ccccc12 (stereo partly specified) | 25.3 µM | 19.4 µM | 16.8 µM | 23 µM
8 | CC/C(=C(\c1ccc(O)cc1)c1ccc(OCCN(C)C)cc1)c1ccccc1 | > 50 µM | > 50 µM |  | 13.6 µM
